Values after ≈ are worked out from the molar mass of the structure shown. Active and inactive are the calls of the source. The calls are words filed in the database; no cut-off is given here.
Assays:
Homo sapiens [1] = test: Toxicity against healthy human assessed as effect on ECG parameters at […], iv administered every 12 hrs for 7 days measured on day 9; format: organism-based; design: route intravenous; conditions: in vivo
Enterococcus = test: Antibacterial activity against Enterococcus in healthy human intestine at […], iv administered every 12 hrs for 7 days measured on day 21; format: functional, organism-based
Procedure, shortened: (§1)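 Twelve healthy adults (6 male, 6 female, 20–41 y) received 600 mg by i.v. infusion over 60 min q12h, 13 doses over 7 days. Feces were collected on days −1, 2, 5, 7, 9, 14 and 21 (first specimen of the day) and frozen at −70°C. Samples were suspended in prereduced peptone yeast extract and 10-fold diluted onto nonselective and selective agars. Aerobic plates were incubated 24 h and anaerobic jars 48 h, both at 37°C. Counts were expressed as log CFU/g, with a detection limit of 10^2, and compared by Wilcoxon signed-rank test.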

Escherichia coli [2] = test: Antibacterial activity against Escherichia coli in healthy human intestine assessed as decrease in bacterial count at […], iv administered every 12 hrs for 7 days measured on day 14; format: functional, organism-based; procedure, shortened: as §1
Clostridium perfringens = test: Antibacterial activity against Clostridium perfringens by broth microdilution method; format: functional
Clostridioides difficile [3] = test: Antibacterial activity against Clostridium difficile ATCC 700057 after 48 hrs by CLSI method; format: functional; conditions: ATCC 700057, 48 h
Procedure, shortened: (§2)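 Agar dilution MIC per CLSI anaerobe guidance, with 10^5 CFU per spot inoculum and 48 h incubation. The reference strain was run alongside new colonizing fecal isolates. MIC was taken as the lowest drug concentration giving complete growth inhibition. A provisional resistance breakpoint of 4 mg/liter was applied.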

Homo sapiens [4] = test: Toxicity against healthy human assessed as occurrence of urinary infection at […], iv administered every 12 hrs for 7 days measured on day 9; format: organism-based, Urine; design: route intravenous; conditions: in vivo
Escherichia coli [5] = test: Antibacterial activity against Escherichia coli in healthy human intestine assessed as log reduction in bacterial count per gram of feces at […], iv administered every 12 hrs for 7 days measured on day 7; format: functional; procedure, shortened: as §1
Enterococcus faecalis = test: Antibacterial activity against Enterococcus faecalis ATCC 29212 at =< 4 mg/L after 48 hrs by CLSI method; format: functional, organism-based
Propionibacterium = test: Antibacterial activity against Propionibacterium by broth microdilution method; format: functional
Clostridioides difficile [6] = test: Antibacterial activity against Clostridium difficile by broth microdilution method; format: functional
Prevotella = test: Antibacterial activity against Prevotella by broth microdilution method; format: functional
Staphylococcus aureus = test: Antibacterial activity against Staphylococcus aureus ATCC 29213 at =< 4 mg/L after 48 hrs by CLSI method; format: functional, organism-based
Homo sapiens [7] = test: Toxicity against healthy human assessed as effect on hematological parameters at […], iv administered every 12 hrs for 7 days measured on day 9; format: organism-based; design: route intravenous; conditions: in vivo
Escherichia coli [8] = test: Antibacterial activity against Escherichia coli ATCC 25922 at =< 4 mg/L after 48 hrs by CLSI method; format: functional, organism-based
Clostridium septicum = test: Antibacterial activity against Clostridium septicum by broth microdilution method; format: functional
Peptostreptococcus sp. = test: Antibacterial activity against Peptostreptococcus sp. by broth microdilution method; format: functional
Candida albicans = test: Antifungal activity against Candida albicans in healthy human intestine at […], iv administered every 12 hrs for 7 days measured on day 21; format: functional, organism-based; procedure, shortened: as §1
Bifidobacterium = test: Antibacterial activity against Bifidobacterium in healthy human intestine assessed as log reduction in bacterial count per gram of feces at […], iv administered every 12 hrs for 7 days measured on day 7; format: functional; procedure, shortened: as §1
Bacteroides fragilis [9] = test: Antibacterial activity against Bacteroides fragilis ATCC 25285 after 48 hrs by CLSI method; format: functional; conditions: NCTC 9343, 48 h; procedure, shortened: as §2
Escherichia coli [10] = test: Antibacterial activity against Escherichia coli in healthy human intestine assessed as log reduction in bacterial count per gram of feces at […], iv administered every 12 hrs for 7 days measured on day 9; format: functional; procedure, shortened: as §1
Bacteroides fragilis [11] = test: Antibacterial activity against Bacteroides fragilis by broth microdilution method; format: functional
Lactobacillus = test: Antibacterial activity against Lactobacillus in healthy human intestine assessed as log reduction in bacterial count per gram of feces at […], iv administered every 12 hrs for 7 days measured on day 7; format: functional; procedure, shortened: as §1
Enterobacteriaceae = test: Antibacterial activity against Enterobacteriaceae in healthy human intestine assessed as decrease in bacterial count at […], iv administered every 12 hrs for 7 days measured on day 14; format: functional, organism-based; procedure, shortened: as §1
Bacteroides sp. = test: Antibacterial activity against Bacteroides sp. in healthy human intestine assessed as decrease in bacterial count at […], iv administered every 12 hrs for 7 days measured on day 21; format: functional, organism-based; procedure, shortened: as §1
Clostridium = test: Antibacterial activity against Clostridium in healthy human intestine assessed as decrease in bacterial count at […], iv administered every 12 hrs for 7 days measured on day 7; format: functional, organism-based; procedure, shortened: as §1

CCO/N=C(\C(=O)N[C@@H]1C(=O)N2C(C(=O)[O-])=C(Sc3nc(-c4cc[n+](C)cc4)cs3)CS[C@H]12)c1nsc(NP(=O)(O)O)n1 [CEFTAROLINE FOSAMIL]
Activity (Homo sapiens [1]): Non-toxic
Activity (Enterococcus): inactive
inhibition (Escherichia coli [2]): Active
MIC90 (Clostridium perfringens): 4 µg/mL (≈ 5.84 µM)
MIC (Clostridioides difficile [3]): 4 µg/mL (≈ 5.84 µM)
Activity (Homo sapiens [4]): Non-toxic
log10cfu (Escherichia coli [5]): 2
Activity (Enterococcus faecalis): Active
MIC90 (Propionibacterium): 4 µg/mL (≈ 5.84 µM)
MIC90 (Clostridioides difficile [6]): 4 µg/mL (≈ 5.84 µM)
MIC90 (Prevotella): > 32 µg/mL
Activity (Staphylococcus aureus): Active
Activity (Homo sapiens [7]): Non-toxic
Activity (Escherichia coli [8]): Active
MIC90 (Clostridium septicum): 4 µg/mL (≈ 5.84 µM)
MIC90 (Peptostreptococcus sp.): 4 µg/mL (≈ 5.84 µM)
Activity (Candida albicans): inactive
log10cfu (Bifidobacterium): 2.1
MIC (Bacteroides fragilis [9]): ≥ 64 µg/mL
log10cfu (Escherichia coli [10]): 1.5
MIC90 (Bacteroides fragilis [11]): > 32 µg/mL
log10cfu (Lactobacillus): 1.7
inhibition (Enterobacteriaceae): inactive
inhibition (Bacteroides sp.): inactive
inhibition (Clostridium): inactive

Source: ChEMBL document CHEMBL1255470, “Effect of ceftaroline on normal human intestinal microflora” (Antimicrob Agents Chemother, 2010)
